Test results as given in ChEMBL document CHEMBL6071194, “Building Metabolically Stable and Potent Anti-HIV Thioether-Lipid Analogues of Tenofovir Exalidex: A thorough Pharmacological Analysis” (J Med Chem, 2024).

Experiments:
[1] = Prodrug conversion in C57BL/6 mouse plasma assessed as Tmax of TFV metabolite at 10 mg/kg, po measured for 24 hrs by LC-MS/MS analysis; format: ADME, organism-based; settings: in vivo
Outline: (§1)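 Male C57BL/6 mice (8–12 weeks, 20–30 g) got a single gavage of 10 mg/kg in 10% EtOH/90% olive oil, n = 3 per time point with sparse sampling. Retro-orbital blood was taken at 0.25–24 h and plasma spun off. Prodrug and TFV were measured by LC–MS/MS.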

[2] = Prodrug conversion in C57BL/6 mouse plasma assessed as AUC (0 to 24 hrs) of TFV metabolite at 10 mg/kg, po measured for 24 hrs by LC-MS/MS analysis; format: ADME, organism-based; settings: in vivo; outline: as §1
[3] = Therapeutic index, ratio of CC50 for HEK293T cells to IC50 for HIV-1 sub-type-C MJ4 infected in HEK293T cells; format: toxicity, cell-based; settings: human, read-out: Ratio CC50/IC50
Outline: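 HEK293T cells (2 × 10⁴/well) with HSA-formulated compound (5:1 molar), 3-fold dilutions, 48 h at 37 °C. […] IC50 from luciferase after single-cycle infection with HIV-like particles carrying MJ4 subtype C RT/IN, over the noncytotoxic range.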

[4] = Ratio of AUC (0 to 24 hrs) of prodrug to TFV metabolite in C57BL/6 mouse liver at 10 mg/kg, po measured for 24 hrs by LC-MS/MS analysis; format: ADME, organism-based; settings: in vivo
Outline: (§2)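 After a single 10 mg/kg gavage (10% EtOH/90% olive oil) in male C57BL/6 mice, liver, kidney and brain were collected at 1, 4 and 24 h (n = 3 per time point). Tissues were rinsed in ice-cold saline and homogenized in ice-cold PBS pH 7.4 (3× weight for brain, 5× for liver and kidney). Prodrug and TFV were measured by LC–MS/MS; AUC0–24h by the linear trapezoidal rule.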

[5] = Prodrug conversion in C57BL/6 mouse kidney assessed as AUC (0 to 24 hrs) of TFV metabolite at 10 mg/kg, po measured for 24 hrs by LC-MS/MS analysis; format: ADME, organism-based; settings: in vivo; outline: as §2
[6] = Prodrug conversion in C57BL/6 mouse plasma assessed as Cmax of TFV metabolite at 10 mg/kg, po measured for 24 hrs by LC-MS/MS analysis; format: ADME, organism-based; settings: in vivo; outline: as §1
[7] = Clearance in C57BL/6 mouse plasma at 3 mg/kg, iv measured for 8 hrs by LC-MS/MS analysis; format: ADME, organism-based; settings: in vivo
Outline: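 Male C57BL/6 mice got a single 3 mg/kg i.v. dose in 10% PEG-300, 10% Solutol HS-15 and 80% saline, n = 3 per time point. Retro-orbital blood was taken at 0.1–8 h and plasma prodrug measured by LC–MS/MS. AUC0–8h used the trapezoidal rule; Cl = Dose/AUC0–8h.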

[8] = Prodrug conversion in C57BL/6 mouse kidney assessed as Cmax of TFV metabolite at 10 mg/kg, po measured for 24 hrs by LC-MS/MS analysis; format: ADME, organism-based; settings: in vivo; outline: as §2
[9] = Prodrug conversion in C57BL/6 mouse liver assessed as Cmax of TFV metabolite at 10 mg/kg, po measured for 24 hrs by LC-MS/MS analysis; format: ADME, organism-based; settings: in vivo; outline: as §2
[10] = Prodrug conversion in C57BL/6 mouse liver assessed as AUC (0 to 24 hrs) of TFV metabolite at 10 mg/kg, po measured for 24 hrs by LC-MS/MS analysis; format: ADME, organism-based; settings: in vivo; outline: as §2
[11] = Prodrug conversion in C57BL/6 mouse liver assessed as Tmax of TFV metabolite at 10 mg/kg, po measured for 24 hrs by LC-MS/MS analysis; format: ADME, organism-based; settings: in vivo; outline: as §2
[12] = Ratio of AUC (0 to 24 hrs) of prodrug to TFV metabolite in C57BL/6 mouse plasma at 10 mg/kg, po measured for 24 hrs by LC-MS/MS analysis; format: ADME, organism-based; settings: in vivo; outline: as §1
[13] = Prodrug conversion in C57BL/6 mouse kidney assessed as Tmax of TFV metabolite at 10 mg/kg, po measured for 24 hrs by LC-MS/MS analysis; format: ADME, organism-based; settings: in vivo; outline: as §2
[14] = Clearance in C57BL/6 mouse plasma at 10 mg/kg, po measured for 24 hrs by LC-MS/MS analysis; format: ADME, organism-based; settings: in vivo; outline: as §1
[15] = Volume of distribution in C57BL/6 mouse plasma at 10 mg/kg, po measured for 24 hrs by LC-MS/MS analysis; format: ADME, organism-based; settings: in vivo; outline: as §1
[16] = Ratio of AUC (0 to 24 hrs) of prodrug to TFV metabolite in C57BL/6 mouse kidney at 10 mg/kg, po measured for 24 hrs by LC-MS/MS analysis; format: ADME, organism-based; settings: in vivo; outline: as §2
[17] = Tmax in C57BL/6 mouse kidney at 10 mg/kg, po measured for 24 hrs by LC-MS/MS analysis; format: ADME, organism-based; outline: as §2
[18] = Half life in C57BL/6 mouse plasma at 10 mg/kg, po measured for 24 hrs by LC-MS/MS analysis; format: ADME, organism-based; settings: in vivo; outline: as §1
[19] = Tmax in C57BL/6 mouse liver at 10 mg/kg, po measured for 24 hrs by LC-MS/MS analysis; format: ADME, organism-based; outline: as §2
[20] = Stability in human liver microsomes assessed as compound remaining at 3 uM pretreated for 5 mins followed by NADPH addition measured upto 120 mins by LC-MS/MS analysis; format: ADME, Microsome; settings: 2.083 h, time < 125 min
Outline: (§3)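 Human liver microsomes (1 mg/mL) in 100 mM potassium phosphate were preincubated with 3 µM test compound (final) at 37 °C for 5 min, then started with NADPH. Duplicate aliquots at 0, 15, 30, 60 and 120 min were quenched in cold MeOH with internal standard and analysed by LC–MS/MS. Values were normalized to 0 min; a no-NADPH control was read at 120 min.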

[21] = Tmax in C57BL/6 mouse brain at 10 mg/kg, po measured for 24 hrs by LC-MS/MS analysis; format: ADME, organism-based; outline: as §2
[22] = Metabolic stability in human liver microsomes assessed as half life; format: ADME, Microsome; outline: as §3

Question: With `CCCCCCCCCCCCCCCCSCCCOP(=O)(O)CO[C@H](C)Cn1cnc2c(N)ncnc21.N` as the compound, how does the Tmax [1] read?
Answer: 4 h

Question: And the AUC [2]?
Answer: 657 ng·h/mL

Question: What about the selectivity ratio [3] of the same compound?
Answer: 4980

Question: And the Ratio [4]?
Answer: 0.222

Question: What about the AUC [5] of the same compound?
Answer: 14600 ng·h/mL

Question: What about the Cmax [6] of the same compound?
Answer: 39.4 ng/mL

Question: And the CL [7]?
Answer: 147 mL/min/kg

Question: And the Cmax [8]?
Answer: 695 ng/mL

Question: What about the Cmax [9] of the same compound?
Answer: 1440 ng/mL

Question: And the AUC [10]?
Answer: 29100 ng·h/mL

Question: And the Tmax [11]?
Answer: 4 h

Question: And the Ratio [12]?
Answer: 0.333

Question: And the Tmax [13]?
Answer: 4 h

Question: What about the CL [14] of the same compound?
Answer: 147 mL/min/kg

Question: With `C[C@H](Cn1cnc2c(N)ncnc21)OCP(=O)(O)OCCCSCCCCCCCCCCCOC1CCCCC1` as the compound, how does the selectivity ratio [3] read?
Answer: > 542

Question: With `C[C@H](Cn1cnc2c(N)ncnc21)OCP(=O)(O)OCCCSCCCCCCCCCCCCCCC(C)(C)C` as the compound, how does the selectivity ratio [3] read?
Answer: 138

Question: Which selectivity ratio [3] does the source give for `C[C@H](Cn1cnc2c(N)ncnc21)OCP(=O)(O)OCCCSCCCCCCCCCCCCC#C[Si](C)(C)C` here?
Answer: > 4170

Question: For `COC(=O)CCCCCCCCCCCCCCCSCCCOP(=O)(O)CO[C@H](C)Cn1cnc2c(N)ncnc21`, which selectivity ratio [3] is on record?
Answer: > 70

Question: Which selectivity ratio [3] does the source give for `C[C@H](Cn1cnc2c(N)ncnc21)OCP(=O)(O)OCCCSCCCCCCCCCCC#Cc1ccccc1` here?
Answer: > 12500

Question: For `CCCCCCCCCCCCCCCCOCCCOP(=O)(O)CO[C@H](C)Cn1cnc2c(N)ncnc21` [TENOFOVIR EXALIDEX], which selectivity ratio [3] is on record?
Answer: 5420

Question: Which selectivity ratio [3] does the source give for `CCCCCCCSCCCCCCCCCCCCOP(=O)(O)CO[C@H](C)Cn1cnc2c(N)ncnc21` here?
Answer: > 296

Question: What does the source list for `C[C@H](Cn1cnc2c(N)ncnc21)OCP(=O)(O)OCCCSCCCCCCCCCCCCC1CCCCC1.N`?
Answer: Tmax [1]: 4 h; AUC [2]: 740 ng·h/mL; selectivity ratio [3]: > 2000; Vd [15]: 228 L/kg; Ratio [4]: 0.411; Ratio [16]: 0.488; AUC [5]: 22100 ng·h/mL; Tmax [17]: 4 h; t1/2 [18]: 3.07 h; Cmax [6]: 47.8 ng/mL; CL [7]: 85.8 mL/min/kg; Cmax [9]: 3900 ng/mL; AUC [10]: 66600 ng·h/mL; Tmax [11]: 24 h; Ratio [12]: 1.44; Tmax [19]: 4 h; Tmax [13]: 24 h; CL [14]: 85.8 mL/min/kg

Question: With `CCCCCCCCCCCCCSCCCCCCOP(=O)(O)CO[C@H](C)Cn1cnc2c(N)ncnc21` as the compound, how does the selectivity ratio [3] read?
Answer: > 1370

Question: Which selectivity ratio [3] does the source give for `C[C@H](Cn1cnc2c(N)ncnc21)OCP(=O)(O)OCCCSCCCCCCCCCCCOc1ccc(F)cc1.N` here?
Answer: 6250

Question: And the Stability [20]?
Answer: 85%

Question: Which selectivity ratio [3] does the source give for `C[C@H](Cn1cnc2c(N)ncnc21)OCP(=O)(O)OCCCSCCCCCCCCCCC#Cc1ccc(F)cc1` here?
Answer: > 10000

Question: With `CCCCCCCCCCCCCCSCCCOP(=O)(O)CO[C@H](C)Cn1cnc2c(N)ncnc21` as the compound, how does the selectivity ratio [3] read?
Answer: > 16700

Question: What does the source list for `C[C@H](Cn1cnc2c(N)ncnc21)OCP(=O)(O)OCCCSCCCCCCCCCCCCc1ccc(F)cc1.N`?
Answer: Tmax [1]: 4 h; AUC [2]: 635 ng·h/mL; selectivity ratio [3]: > 11100; Ratio [4]: 0.877; Ratio [16]: 0.322; AUC [5]: 23800 ng·h/mL; Tmax [17]: 4 h; CL [7]: 134 mL/min/kg; Cmax [8]: 1420 ng/mL; Cmax [9]: 3980 ng/mL; AUC [10]: 72500 ng·h/mL; Tmax [11]: 24 h; Tmax [13]: 24 h; CL [14]: 134 mL/min/kg; Tmax [21]: 4 h

Question: With `C[C@H](Cn1cnc2c(N)ncnc21)OCP(=O)(O)OCCCSCCCCCCCCCCC#CC1CCCCC1` as the compound, how does the selectivity ratio [3] read?
Answer: > 7580

Question: With `C[C@H](Cn1cnc2c(N)ncnc21)OCP(=O)(O)OCCCSCCCCCCCCCCCSc1ccccc1` as the compound, how does the selectivity ratio [3] read?
Answer: > 594

Question: For `CC(C)[Si](C#CCCCCCCCCCCCSCCCOP(=O)(O)CO[C@H](C)Cn1cnc2c(N)ncnc21)(C(C)C)C(C)C`, which selectivity ratio [3] is on record?
Answer: 224

Question: For `CCCCCCCCCCSCCCCCCCCCOP(=O)(O)CO[C@H](C)Cn1cnc2c(N)ncnc21`, which selectivity ratio [3] is on record?
Answer: > 1720

Question: For `CCCCCCCCCCCCCCCCCSCCOP(=O)(O)CO[C@H](C)Cn1cnc2c(N)ncnc21`, which selectivity ratio [3] is on record?
Answer: 7150

Question: With `C[C@H](Cn1cnc2c(N)ncnc21)OCP(=O)(O)OCCCSCCCCCCCCCCCCC#CC(C)(C)C` as the compound, how does the selectivity ratio [3] read?
Answer: > 516

Question: With `C[C@H](Cn1cnc2c(N)ncnc21)OCP(=O)(O)OCCCSCCCCCCCCCCCCc1ccccc1` as the compound, how does the selectivity ratio [3] read?
Answer: > 12500

Question: What does the source list for `C[C@H](Cn1cnc2c(N)ncnc21)OCP(=O)(O)OCCCSCCCCCCCCCCCOc1ccccc1.N`?
Answer: selectivity ratio [3]: > 8060; Stability [20]: 69%

Question: Which half-life [22] does the source give for `C[C@H](Cn1cnc2c(N)ncnc21)OCP(=O)(O)OCCCOCCCCCCCCCCCCCCCC(F)(F)F.N` here?
Answer: 2 h

Question: Which selectivity ratio [3] does the source give for `CCCCSCCCCCCCCCCCCCCCOP(=O)(O)CO[C@H](C)Cn1cnc2c(N)ncnc21` here?
Answer: > 331

Question: For `CCCCCCCCCCCCSCCCOP(=O)(O)CO[C@H](C)Cn1cnc2c(N)ncnc21`, which selectivity ratio [3] is on record?
Answer: > 532

Question: For `C#CCCCCCCCCCCCCCCSCCCOP(=O)(O)CO[C@H](C)Cn1cnc2c(N)ncnc21`, which selectivity ratio [3] is on record?
Answer: > 3570
